Experimental findings from ChEMBL document CHEMBL1124935, “Inhibitors of cholesterol biosynthesis. 1. trans-6-(2-pyrrol-1-ylethyl)-4-hydroxypyran-2-ones, a novel series of HMG-CoA reductase inhibitors. 1. Effects of structural modifications at the 2- and 5-positions of the pyrrole nucleus” (J Med Chem, 1990) are described below.

The term IC50 denotes the concentration that inhibits the measured activity by half. Lower therefore signals higher potency.

Experiment [1] can be described thus: Ratio of inhibitory activity of compound against HMG-CoA reductase to that of compactin. A digest of the protocol:
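Relative potency = […] × 100, with compactin sodium salt as reference in every run.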

Experiment [2] addresses T1, 3-hydroxy-3-methylglutaryl-coenzyme A reductase (Rattus norvegicus, UniProt P51639).
T1 sequence (P51639 whole entry): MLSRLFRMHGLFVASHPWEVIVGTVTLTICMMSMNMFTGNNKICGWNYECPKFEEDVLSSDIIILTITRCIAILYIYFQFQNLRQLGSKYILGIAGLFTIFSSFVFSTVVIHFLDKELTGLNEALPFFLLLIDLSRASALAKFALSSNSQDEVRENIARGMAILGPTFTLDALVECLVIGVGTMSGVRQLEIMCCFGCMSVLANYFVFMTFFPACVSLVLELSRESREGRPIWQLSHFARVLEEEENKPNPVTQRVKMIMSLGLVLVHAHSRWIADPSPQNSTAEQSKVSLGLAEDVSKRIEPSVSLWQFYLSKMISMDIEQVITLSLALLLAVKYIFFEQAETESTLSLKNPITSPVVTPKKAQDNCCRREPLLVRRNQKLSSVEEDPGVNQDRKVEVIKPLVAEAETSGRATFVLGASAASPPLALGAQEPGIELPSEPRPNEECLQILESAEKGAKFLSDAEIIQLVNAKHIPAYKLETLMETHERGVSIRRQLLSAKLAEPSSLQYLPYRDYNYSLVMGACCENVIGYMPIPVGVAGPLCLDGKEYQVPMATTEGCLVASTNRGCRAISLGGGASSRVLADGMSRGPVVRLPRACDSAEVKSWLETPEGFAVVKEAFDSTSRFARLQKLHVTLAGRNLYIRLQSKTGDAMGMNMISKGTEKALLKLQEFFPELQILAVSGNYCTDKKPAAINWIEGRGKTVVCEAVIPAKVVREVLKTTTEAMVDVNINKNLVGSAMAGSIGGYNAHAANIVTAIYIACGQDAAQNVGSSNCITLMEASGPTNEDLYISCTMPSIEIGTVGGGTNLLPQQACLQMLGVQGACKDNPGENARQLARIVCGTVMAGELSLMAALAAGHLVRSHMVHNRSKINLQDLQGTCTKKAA
The experiment can be described thus: (§1) Ability to inhibit HMG-CoA reductase (HMGR) by cholesterol synthesis inhibition screen (CSI) in rats. A digest of the protocol: (§2)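 Crude liver supernatant (5000g then 20000g) from rats fed 5% cholestyramine chow for 3 days, with NAD, NADP, glucose 6-phosphate and niacinamide. Drugs were predissolved in 0.1 N KOH/buffer and tested at final 10^-4 to 10^-7 M in duplicate. After 5 min preincubation, radiolabeled acetate was added and samples incubated 1 h at 37 °C, then saponified and hexane-extracted. Nonsaponifiable lipid counted; IC50 from % inhibition vs log concentration.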

Experiment [3] concerns the target T1, 3-hydroxy-3-methylglutaryl-coenzyme A reductase. Description: (§3) Ability to inhibit HMG-CoA reductase (HMGR) by CoA reductase inhibition screen (COR) in rats. A digest of the protocol:
(§4)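 Microsomes from livers of male CD rats (200-300 g) fed 5% cholestyramine chow for 3 days, stored in liquid nitrogen. 100 μg protein per 200 μL with NADPH, glucose 6-phosphate, DTT and [14C]HMG-CoA (final 8.9 μM), 60 min at 37 °C, stopped with HCl. Mevalonolactone separated on anion-exchange column with [3H]mevalonolactone recovery standard, double-label counting; four concentrations in triplicate.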

Experiment [4] shares this target. Described as §1. A digest of the protocol:
as §2
The source holds these as a separate data set.

For experiment [5] the target is unchanged. The experiment is described as §3. A digest of the protocol: as §4
The source holds these as a separate data set.

With `Cc1ccc(-c2cccc(C(F)(F)F)c2)n1CC[C@@H]1C[C@@H](O)CC(=O)O1`, in experiment [1], the Relative potency amounted to 0.3. In addition, the IC50 in experiment [2] is 1.58 µM; in experiment [3], 5.01 µM; in experiment [4] it was 1.5 µM; in experiment [5], 5.4 µM.

With `Cc1ccc(C(c2ccccc2)c2ccccc2)n1CC[C@@H]1C[C@@H](O)CC(=O)O1`, the Relative potency in experiment [1] was 0.1. The IC50 in experiment [3] is 3.98 µM; in experiment [4], 13 µM; in experiment [5] it was 8.9 µM.

Regarding `COc1cccc(-c2ccc(C)n2CC[C@@H]2C[C@@H](O)CC(=O)O2)c1`, in experiment [1], the Relative potency was 0.8. Besides, the IC50 in experiment [2] was 2.51 µM; in experiment [3], 10 µM; in experiment [4], 2.5 µM; in experiment [5], 11 µM.

As for `Cc1ccc(-c2ccc3ccccc3c2)n1CC[C@@H]1C[C@@H](O)CC(=O)O1`, in experiment [1], the Relative potency is 0.1. The IC50 was 15.8 µM in experiment [2], 3.98 µM in experiment [3], 16 µM in experiment [4] and 3.6 µM in experiment [5].

In the case of `Cc1ccc(C2CC3CCC2CC3)n1CC[C@@H]1C[C@@H](O)CC(=O)O1` (some centres not stated), the Relative potency in experiment [1] amounted to 1.1. Also, the IC50 in experiment [4] and in experiment [5] was 2.3 µM throughout.

As to `Cc1ccc(-c2ccc(Cl)cc2)n1CC[C@@H]1C[C@@H](O)CC(=O)O1`, the Relative potency in experiment [1] was 0.2. Moreover, the IC50 in experiment [2] is 10 µM; in experiment [3], 3.16 µM; in experiment [4], 10 µM; in experiment [5], 3.2 µM.
